Measured values taken from ChEMBL document CHEMBL4020768 (Bioorg Med Chem Lett, 2017).

Experiments:
[1] = Selectivity ratio of Ki for recombinant rat sigma 2 receptor to Ki for recombinant human sigma 1 receptor
[2] = molecular target: T1, Sigma intracellular receptor 2 (Rattus norvegicus, UniProt Q5U3Y7); assay: Displacement of (+)-[3H]-ditolylguanidine from recombinant rat sigma 2 receptor expressed in rat PC12 cell membranes after 90 mins in presence of sigma 1 receptor blocker (+)-SKF-10047 by scintillation counting method
T1 sequence (Q5U3Y7 whole entry): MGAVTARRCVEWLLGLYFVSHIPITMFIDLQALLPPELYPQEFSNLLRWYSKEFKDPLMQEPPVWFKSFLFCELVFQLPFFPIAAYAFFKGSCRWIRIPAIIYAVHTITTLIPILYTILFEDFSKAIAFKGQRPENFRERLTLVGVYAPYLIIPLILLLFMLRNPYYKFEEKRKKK
Procedure, shortened: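 PC-12 cell membranes (12-30 µg protein per reaction) in 50 mM Tris pH 8.0 with 30 nM [³H]DTG plus 1.8 µM (+)-SKF-10,047 to block σ1 sites; competitor at graded concentrations; 90 min at 37 °C; filtration through 0.3% PEI-soaked glass fiber filters; scintillation counting; two or three independent experiments in triplicate.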

[3] = molecular target: Sigma non-opioid intracellular receptor 1 (Homo sapiens, UniProt Q99720); assay: Displacement of (+)-[3H]-pentazocine from recombinant human sigma 1 receptor expressed in baculovirus infected Sf9 insect cell membranes after 90 mins by scintillation counting method
Procedure, shortened: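 Human σ1 cloned in pFastBac, baculovirus-expressed in Sf9 cells (infected at 4 x 10⁶ cells/mL, 27 °C, harvested 48 h); washed membranes, 2.5 µg protein per reaction in 50 mM Tris pH 8.0 with 10 nM [³H](+)-pentazocine and 8 competitor concentrations 10 pM–100 µM; 90 min at 37 °C; filtration on PEI-soaked glass fiber filters; scintillation counting; two or three independent experiments in triplicate.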

Sigma non-opioid intracellular receptor 1, sequence (Q99720 whole entry): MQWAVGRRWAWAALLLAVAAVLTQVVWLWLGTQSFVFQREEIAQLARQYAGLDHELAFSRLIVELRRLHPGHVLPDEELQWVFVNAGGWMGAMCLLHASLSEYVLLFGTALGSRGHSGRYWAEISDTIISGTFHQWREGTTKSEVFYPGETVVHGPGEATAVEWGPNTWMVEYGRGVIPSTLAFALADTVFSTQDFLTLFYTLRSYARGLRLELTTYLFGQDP

| Structure (SMILES) | Ratio Ki [1] | Ki [2] [µM] | Ki [3] [µM] |
| --- | --- | --- | --- |
| CC(C)(C)c1ccc(CCCN2CCCCC2)cc1 | 21 | 0.0315 | 0.0015 |
| CC1CN(CCCc2ccc(C(C)(C)C)cc2)CC(C)O1 (mixture of isomers) | 9 | 0.0779 | 0.0084 |
| CC(Cc1ccc(C(C)(C)C)cc1)CN1C[C@@H](C)O[C@@H](C)C1 (some centres undefined) [FENPROPIMORPH] | – | 0.854 | – |
| CC(C)(C)c1ccc(CCCN2CCOCC2)cc1 | 360 | 0.93 | 0.0026 |
| c1ccc(CCCN2CCOCC2)cc1 | 3 | 2.02 | 0.706 |
| CC1CCN(CCCc2ccc(C(C)(C)C)cc2)CC1 | 3 | 0.0138 | 0.0054 |
| C[C@@H]1CN(CCCc2ccc(C(C)(C)C)cc2)C[C@@H](C)O1 (relative stereo) | 29 | 0.0661 | 0.0023 |
